Results reported in ChEMBL document CHEMBL1649531, “In vitro activity of garenoxacin against Streptococcus pneumoniae mutants with characterized resistance mechanisms” (2009).
Converted amounts (≈) assume the structure as drawn.

Key:
Type in all cases: functional
[1] = system: Streptococcus pneumoniae; experiment: Antibacterial activity against Streptococcus pneumoniae W002 harboring wild-type parC and gyrA genes
[2] = system: Streptococcus pneumoniae; experiment: Antibacterial activity against Streptococcus pneumoniae D001 harboring parC Ser79Phe and gyrA Gly85Lys mutant genes
[3] = system: Streptococcus pneumoniae; experiment: Antibacterial activity against Streptococcus pneumoniae D002 harboring parC Ser79Phe and gyrA Ser81Phe mutant genes
[4] = system: Streptococcus pneumoniae; experiment: Antibacterial activity against Streptococcus pneumoniae W001 harboring wild-type parC and gyrA genes assessed as mutation prevention concentration after 48 hrs
In short: (§1)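 A 200 μl culture at 10 log10 CFU/ml was spread on Mueller-Hinton II agar with 5% sheep blood containing drug at a range of concentrations, then incubated at 37°C in 5% CO2. MPC was taken as the lowest concentration preventing colony formation after 48 h. Determinations were done in duplicate.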

[5] = system: Streptococcus pneumoniae; experiment: Antibacterial activity against Streptococcus pneumoniae W002 harboring wild-type parC and gyrA genes assessed as mutation prevention concentration after 48 hrs; in short: as §1
[6] = system: Streptococcus pneumoniae; experiment: Antibacterial activity against Streptococcus pneumoniae S001 harboring parC Asp83Asn mutant and wild-type gyrA genes assessed as mutation prevention concentration after 48 hrs; in short: as §1
[7] = system: Streptococcus pneumoniae; experiment: Antibacterial activity against Streptococcus pneumoniae S002 harboring parC Ser79Phe mutant and wild-type gyrA genes assessed as mutation prevention concentration after 48 hrs; in short: as §1
[8] = system: Streptococcus pneumoniae; experiment: Antibacterial activity against Streptococcus pneumoniae S003 harboring wild-type parC and gyrA Ser81Phe mutant genes assessed as mutation prevention concentration after 48 hrs; in short: as §1
[9] = system: Streptococcus pneumoniae; experiment: Antibacterial activity against Streptococcus pneumoniae S004 harboring wild-type parC and gyrA Gly85Asn mutant genes assessed as mutation prevention concentration after 48 hrs; in short: as §1
[10] = system: Streptococcus pneumoniae; experiment: Antibacterial activity against Streptococcus pneumoniae D001 harboring parC Ser79Phe and gyrA Gly85Lys mutant genes assessed as mutation prevention concentration after 48 hrs; in short: as §1
[11] = system: Streptococcus pneumoniae; experiment: Antibacterial activity against Streptococcus pneumoniae D002 harboring parC Ser79Phe and gyrA Ser81Phe mutant genes assessed as mutation prevention concentration after 48 hrs; in short: as §1
[12] = system: Streptococcus pneumoniae; experiment: Antibacterial activity against Streptococcus pneumoniae W001 harboring wild-type parC and gyrA genes
[13] = system: Streptococcus pneumoniae; experiment: Antibacterial activity against Streptococcus pneumoniae S001 harboring parC Asp83Asn mutant and wild-type gyrA genes
[14] = system: Streptococcus pneumoniae; experiment: Antibacterial activity against Streptococcus pneumoniae S002 harboring parC Ser79Phe mutant and wild-type gyrA genes
[15] = system: Streptococcus pneumoniae; experiment: Antibacterial activity against Streptococcus pneumoniae S003 harboring wild-type parC and gyrA Ser81Phe mutant genes
[16] = system: Streptococcus pneumoniae; experiment: Antibacterial activity against Streptococcus pneumoniae S004 harboring wild-type parC and gyrA Gly85Asn mutant genes
[17] = system: Streptococcus pneumoniae; experiment: Antibacterial activity against Streptococcus pneumoniae W001
[18] = system: Streptococcus pneumoniae; experiment: Antibacterial activity against Streptococcus pneumoniae W002
[19] = system: Streptococcus pneumoniae; experiment: Antibacterial activity against Streptococcus pneumoniae S001
[20] = system: Streptococcus pneumoniae; experiment: Antibacterial activity against Streptococcus pneumoniae S002
[21] = system: Streptococcus pneumoniae; experiment: Antibacterial activity against Streptococcus pneumoniae S003
[22] = system: Streptococcus pneumoniae; experiment: Antibacterial activity against Streptococcus pneumoniae S004
[23] = system: Streptococcus pneumoniae; experiment: Antibacterial activity against Streptococcus pneumoniae D001
[24] = system: Streptococcus pneumoniae; experiment: Antibacterial activity against Streptococcus pneumoniae D002
[25] = system: Streptococcus pneumoniae; experiment: Antibacterial activity against Streptococcus pneumoniae W001 assessed as resistant isolates with ParC79 mutation in quinolone resistance-determining regions
In short: (§2)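 Up to eight colonies per plate were grown individually, and genomic DNA was screened for ParC Ser79/Asp83 and GyrA Ser81/Gly85 changes by PCR-melting curve analysis with labelled hybridization probes. Sequences were confirmed by direct sequencing.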

[26] = system: Streptococcus pneumoniae; experiment: Antibacterial activity against Streptococcus pneumoniae W002 assessed as resistant isolates with ParC79 mutation in quinolone resistance-determining regions; in short: as §2
[27] = system: Streptococcus pneumoniae; experiment: Antibacterial activity against Streptococcus pneumoniae S001 assessed as resistant isolates with ParC79 mutation in quinolone resistance-determining regions; in short: as §2
[28] = system: Streptococcus pneumoniae; experiment: Antibacterial activity against Streptococcus pneumoniae S003 assessed as resistant isolates with ParC79 mutation in quinolone resistance-determining regions; in short: as §2
[29] = system: Streptococcus pneumoniae; experiment: Antibacterial activity against Streptococcus pneumoniae S004 assessed as resistant isolates with ParC79 mutation in quinolone resistance-determining regions; in short: as §2
[30] = system: Streptococcus pneumoniae; experiment: Antibacterial activity against Streptococcus pneumoniae W001 assessed as resistant isolates with ParC83 mutation in quinolone resistance-determining regions; in short: as §2
[31] = system: Streptococcus pneumoniae; experiment: Antibacterial activity against Streptococcus pneumoniae W002 assessed as resistant isolates with ParC83 mutation in quinolone resistance-determining regions; in short: as §2
[32] = system: Streptococcus pneumoniae; experiment: Antibacterial activity against Streptococcus pneumoniae S002 assessed as resistant isolates with ParC83 mutation in quinolone resistance-determining regions; in short: as §2
[33] = system: Streptococcus pneumoniae; experiment: Antibacterial activity against Streptococcus pneumoniae S003 assessed as resistant isolates with ParC83 mutation in quinolone resistance-determining regions; in short: as §2
[34] = system: Streptococcus pneumoniae; experiment: Antibacterial activity against Streptococcus pneumoniae S004 assessed as resistant isolates with ParC83 mutation in quinolone resistance-determining regions; in short: as §2
[35] = system: Streptococcus pneumoniae; experiment: Antibacterial activity against Streptococcus pneumoniae D002 assessed as resistant isolates with ParC83 mutation in quinolone resistance-determining regions; in short: as §2
[36] = system: Streptococcus pneumoniae; experiment: Antibacterial activity against Streptococcus pneumoniae W001 assessed as resistant isolates with GyrA81 mutation in quinolone resistance-determining regions; in short: as §2
[37] = system: Streptococcus pneumoniae; experiment: Antibacterial activity against Streptococcus pneumoniae W002 assessed as resistant isolates with GyrA81 mutation in quinolone resistance-determining regions; in short: as §2
[38] = system: Streptococcus pneumoniae; experiment: Antibacterial activity against Streptococcus pneumoniae S001 assessed as resistant isolates with GyrA81 mutation in quinolone resistance-determining regions; in short: as §2
[39] = system: Streptococcus pneumoniae; experiment: Antibacterial activity against Streptococcus pneumoniae S002 assessed as resistant isolates with GyrA81 mutation in quinolone resistance-determining regions; in short: as §2
[40] = system: Streptococcus pneumoniae; experiment: Antibacterial activity against Streptococcus pneumoniae D001 assessed as resistant isolates with GyrA81 mutation in quinolone resistance-determining regions; in short: as §2
[41] = system: Streptococcus pneumoniae; experiment: Antibacterial activity against Streptococcus pneumoniae W001 assessed as resistant isolates with GyrA85 mutation in quinolone resistance-determining regions; in short: as §2
[42] = system: Streptococcus pneumoniae; experiment: Antibacterial activity against Streptococcus pneumoniae W002 assessed as resistant isolates with GyrA85 mutation in quinolone resistance-determining regions; in short: as §2
[43] = system: Streptococcus pneumoniae; experiment: Antibacterial activity against Streptococcus pneumoniae S001 assessed as resistant isolates with GyrA85 mutation in quinolone resistance-determining regions; in short: as §2
[44] = system: Streptococcus pneumoniae; experiment: Antibacterial activity against Streptococcus pneumoniae S002 assessed as resistant isolates with GyrA85 mutation in quinolone resistance-determining regions; in short: as §2
[45] = system: Streptococcus pneumoniae; experiment: Antibacterial activity against Streptococcus pneumoniae S003 assessed as resistant isolates with GyrA85 mutation in quinolone resistance-determining regions; in short: as §2
[46] = system: Streptococcus pneumoniae; experiment: Antibacterial activity against Streptococcus pneumoniae S004 assessed as resistant isolates with GyrA85 mutation in quinolone resistance-determining regions; in short: as §2
[47] = system: Streptococcus pneumoniae; experiment: Antibacterial activity against Streptococcus pneumoniae D002 assessed as resistant isolates with GyrA85 mutation in quinolone resistance-determining regions; in short: as §2

O=C(O)c1cn(C2CC2)c2cc(N3CCNCC3)c(F)cc2c1=O [CIPROFLOXACIN]
MIC [1]: 0.25 µg/mL (≈ 0.754 µM)
MIC [2]: 32 µg/mL (≈ 96.6 µM)
MIC [3]: 8 µg/mL (≈ 24.1 µM)
Activity [4]: 8 µg/mL
Activity [5]: 8 µg/mL
Activity [6]: 128 µg/mL
Activity [7]: 128 µg/mL
Activity [8]: 64 µg/mL
Activity [9]: 64 µg/mL
Activity [10]: 256 µg/mL
Activity [11]: 256 µg/mL

C[C@H]1NCc2cc(-c3ccc4c(=O)c(C(=O)O)cn(C5CC5)c4c3OC(F)F)ccc21 [GARENOXACIN]
MIC [12]: 0.015 µg/mL (≈ 0.0352 µM)
MIC [1]: 0.015 µg/mL (≈ 0.0352 µM)
MIC [13]: 0.03 µg/mL (≈ 0.0704 µM)
MIC [14]: 0.06 µg/mL (≈ 0.141 µM)
MIC [15]: 0.06 µg/mL (≈ 0.141 µM)
MIC [16]: 0.06 µg/mL (≈ 0.141 µM)
MIC [2]: 0.25 µg/mL (≈ 0.586 µM)
MIC [3]: 0.5 µg/mL (≈ 1.17 µM)
MIC [17]: 0.015 µg/mL (≈ 0.0352 µM)
MIC [18]: 0.015 µg/mL (≈ 0.0352 µM)
MIC [19]: 0.03 µg/mL (≈ 0.0704 µM)
MIC [20]: 0.06 µg/mL (≈ 0.141 µM)
MIC [21]: 0.06 µg/mL (≈ 0.141 µM)
MIC [22]: 0.06 µg/mL (≈ 0.141 µM)
MIC [23]: 0.25 µg/mL (≈ 0.586 µM)
MIC [24]: 0.5 µg/mL (≈ 1.17 µM)
Activity [25]: 0%
Activity [26]: 0%
Activity [27]: 0%
Activity [28]: 65%
Activity [29]: 56%
Activity [30]: 0%
Activity [31]: 0%
Activity [32]: 0%
Activity [33]: 0%
Activity [34]: 0%
Activity [35]: 21%
Activity [36]: 50%
Activity [37]: 67%
Activity [38]: 77%
Activity [39]: 48%
Activity [40]: 70%
Activity [41]: 12%
Activity [42]: 0%
Activity [43]: 0%
Activity [44]: 9%
Activity [45]: 0%
Activity [46]: 0%
Activity [47]: 50%
Activity [4]: 0.12 µg/mL
Activity [5]: 0.12 µg/mL
Activity [6]: 1 µg/mL
Activity [7]: 1 µg/mL
Activity [8]: 2 µg/mL
Activity [9]: 2 µg/mL
Activity [10]: 4 µg/mL
Activity [11]: 4 µg/mL

COc1c(N2CCNC(C)C2)c(F)cc2c(=O)c(C(=O)O)cn(C3CC3)c12 (centres undefined) [GATIFLOXACIN]
MIC [12]: 0.12 µg/mL (≈ 0.32 µM)
MIC [1]: 0.12 µg/mL (≈ 0.32 µM)
MIC [13]: 0.25 µg/mL (≈ 0.666 µM)
MIC [14]: 0.12 µg/mL (≈ 0.32 µM)
MIC [15]: 0.12 µg/mL (≈ 0.32 µM)
MIC [16]: 0.25 µg/mL (≈ 0.666 µM)
MIC [2]: 4 µg/mL (≈ 10.7 µM)
MIC [3]: 8 µg/mL (≈ 21.3 µM)
Activity [4]: 0.5 µg/mL
Activity [5]: 0.5 µg/mL
Activity [6]: 4 µg/mL
Activity [7]: 4 µg/mL
Activity [8]: 8 µg/mL
Activity [9]: 8 µg/mL
Activity [10]: 16 µg/mL
Activity [11]: 16 µg/mL

C[C@H]1COc2c(N3CCN(C)CC3)c(F)cc3c(=O)c(C(=O)O)cn1c23.C[C@H]1COc2c(N3CCN(C)CC3)c(F)cc3c(=O)c(C(=O)O)cn1c23.O [LEVOFLOXACIN]
Activity [4]: 2 µg/mL
Activity [5]: 2 µg/mL
Activity [6]: 16 µg/mL
Activity [7]: 16 µg/mL
Activity [8]: 32 µg/mL
Activity [9]: 32 µg/mL
Activity [10]: 128 µg/mL
Activity [11]: 128 µg/mL

COc1c(N2C[C@@H]3CCCN[C@@H]3C2)c(F)cc2c(=O)c(C(=O)O)cn(C3CC3)c12 [MOXIFLOXACIN]
MIC [12]: 0.06 µg/mL (≈ 0.149 µM)
MIC [1]: 0.06 µg/mL (≈ 0.149 µM)
MIC [15]: 0.06 µg/mL (≈ 0.149 µM)
MIC [16]: 0.12 µg/mL (≈ 0.299 µM)
MIC [2]: 4 µg/mL (≈ 9.96 µM)
MIC [3]: 4 µg/mL (≈ 9.96 µM)
Activity [4]: 0.5 µg/mL
Activity [5]: 0.5 µg/mL
Activity [8]: 4 µg/mL
Activity [9]: 4 µg/mL
Activity [10]: 16 µg/mL
Activity [11]: 16 µg/mL
